According to ChEMBL document CHEMBL3259728, “Design, synthesis and biological evaluation of some novel substituted quinazolines as antitumor agents” (2014):

Assays:
Format in all cases: functional
NCI-H460 = experiment: Cytotoxicity against human NCI-H460 cells after 48 hrs by SRB assay; conditions: NCI-H460, 48 h
Procedure, shortened: (§1)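 NCI 60-cell-line panel of human tumour lines from nine cancer types. Continuous 48 h exposure at five 10-fold dilutions from 10^-4 to 10^-8 M, with 5-FU as positive control. SRB protein stain read spectrophotometrically at time zero, untreated control and each concentration. GI50, TGI and LC50 were derived from the [(Ti−Tz)/(C−Tz)]×100 growth relations, and out-of-range values are given as > or < the tested limits.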

MCF7 = experiment: Growth inhibition of human MCF7 cells assessed as cell growth at 10^-8 M after 48 hrs by SRB assay; conditions: MCF7, 48 h, read-out: Activity
ACHN = experiment: Growth inhibition of human ACHN cells assessed as cell growth at 10^-5 M after 48 hrs by SRB assay; conditions: read-out: Activity
Procedure, shortened: (§2)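 Five-dose NCI panel protocol. Each dose (10^-4 to 10^-8 M, 10-fold steps) was given as 48 h continuous exposure, and protein was measured by SRB staining. Percentage growth at each level is [(Ti−Tz)/(C−Tz)]×100, where Tz is time-zero absorbance and C is untreated control.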

SK-OV-3 = experiment: Growth inhibition of human SKOV3 cells assessed as cell growth at 10^-8 M after 48 hrs by SRB assay; conditions: SK-OV-3, 48 h, read-out: Activity
[1] = Growth inhibition of human OVCAR4 cells assessed as cell growth at 10^-4 M after 48 hrs by SRB assay; conditions: OVCAR-4, 48 h, read-out: Activity
786-0 = experiment: Growth inhibition of human 786-0 cells assessed as cell growth at 10^-5 M after 48 hrs by SRB assay; conditions: 786-0, 48 h, read-out: Activity; procedure, shortened: as §2
Malme-3M [2] = experiment: Growth inhibition of human MALME-3M cells assessed as cell growth at 10^-8 M after 48 hrs by SRB assay; conditions: read-out: Activity
NCI-H322M = experiment: Growth inhibition of human NCI-H322M cells assessed as cell growth at 10^-5 M after 48 hrs by SRB assay; conditions: read-out: Activity
KM12 = experiment: Growth inhibition of human KM12 cells assessed as cell growth at 10^-7 M after 48 hrs by SRB assay; conditions: KM12, 48 h, read-out: Activity
[3] = Growth inhibition of human SF295 cells assessed as cell growth at 10^-7 M after 48 hrs by SRB assay; conditions: SF-295, 48 h, read-out: Activity
NCI-H23 = experiment: Growth inhibition of human NCI-H23 cells assessed as cell growth at 10^-8 M after 48 hrs by SRB assay; conditions: NCI-H23, 48 h, read-out: Activity
COLO 205 = experiment: Growth inhibition of human COLO205 cells assessed as cell growth at 10^-6 M after 48 hrs by SRB assay; conditions: COLO 205, 48 h, read-out: Activity; procedure, shortened: as §2
Malme-3M [4] = experiment: Growth inhibition of human MALME-3M cells assessed as cell growth at 10^-6 M after 48 hrs by SRB assay; conditions: read-out: Activity
RPMI-8226 [5] = experiment: Growth inhibition of human RPMI8226 cells assessed as cell growth at 10^-8 M after 48 hrs by SRB assay; conditions: RPMI-8226, 48 h, read-out: Activity
HT-29 = experiment: Growth inhibition of human HT-29 cells assessed as cell growth at 10^-8 M after 48 hrs by SRB assay; conditions: HT-29, 48 h, read-out: Activity
[6] = Growth inhibition of human HCC2998 cells assessed as cell growth at 10^-4 M after 48 hrs by SRB assay; conditions: HCC 2998, 48 h, read-out: Activity
NCI-H226 = experiment: Growth inhibition of human NCI-H226 cells assessed as cell growth at 10^-5 M after 48 hrs by SRB assay; conditions: NCI-H226, 48 h, read-out: Activity
HCT-116 [7] = experiment: Growth inhibition of human HCT116 cells assessed as cell growth at 10^-6 M after 48 hrs by SRB assay; conditions: HCT-116, 48 h, read-out: Activity
SK-MEL-28 = experiment: Growth inhibition of human SK-MEL-28 cells assessed as cell growth at 10^-8 M after 48 hrs by SRB assay; conditions: SK-MEL-28, 48 h, read-out: Activity
HCT-116 [8] = experiment: Growth inhibition of human HCT116 cells assessed as cell growth at 10^-7 M after 48 hrs by SRB assay; conditions: HCT-116, 48 h, read-out: Activity
[9] = Growth inhibition of human HOP92 cells assessed as cell growth at 10^-5 M after 48 hrs by SRB assay; conditions: HOP-92, 48 h, read-out: Activity
HOP-92 = experiment: Cytotoxicity against human HOP92 cells after 48 hrs by SRB assay; conditions: HOP-92, 48 h; procedure, shortened: as §1
RPMI-8226 [10] = experiment: Growth inhibition of human RPMI8226 cells assessed as cell growth at 10^-4 M after 48 hrs by SRB assay; conditions: RPMI-8226, 48 h, read-out: Activity
[11] = Growth inhibition of human LOXIMVI cells assessed as cell growth at 10^-4 M after 48 hrs by SRB assay; conditions: LOX IMVI, read-out: Activity
T47D = experiment: Growth inhibition of human T47D cells assessed as cell growth at 10^-8 M after 48 hrs by SRB assay; conditions: read-out: Activity
[12] = Growth inhibition of human UACC257 cells assessed as cell growth at 10^-8 M after 48 hrs by SRB assay; conditions: UACC-257, 48 h, read-out: Activity
[13] = Growth inhibition of human HCT15 cells assessed as cell growth at 10^-8 M after 48 hrs by SRB assay; conditions: HCT-15, 48 h, read-out: Activity
MDA-MB-231 = experiment: Growth inhibition of human MDA-MB-231 cells assessed as cell growth at 10^-7 M after 48 hrs by SRB assay; conditions: MDA-MB-231, 48 h, read-out: Activity
IGROV-1 = experiment: Growth inhibition of human IGROV1 cells assessed as cell growth at 10^-8 M after 48 hrs by SRB assay; conditions: IGROV-1, 48 h, read-out: Activity
[14] = Cytotoxicity against human OVCAR5 cells after 48 hrs by SRB assay; conditions: OVCAR-5, 48 h; procedure, shortened: as §1
MDA-MB-435 = experiment: Growth inhibition of human MDA-MB-435 cells assessed as cell growth at 10^-6 M after 48 hrs by SRB assay; conditions: MDA-MB-435, 48 h, read-out: Activity
[15] = read-out: LC50 (the source's name)
[16] = read-out: pLC50 (the source's name) (converted)

Cc1ccc(-c2nc3ccc(Cl)cc3c(=O)n2/N=C/c2ccccc2)cc1
GI50 (NCI-H460; read-out: GI50): 3.68 µM
CC50 (NCI-H460; [15]): > 100 µM
TGI (NCI-H460; read-out: TGI): > 100 µM
GI50 (NCI-H460; read-out: pGI50 (converted)): 3.72 µM
CC50 (NCI-H460; [16]): > 100 µM
TGI (NCI-H460; read-out: pTGI): > 100 µM
growth at 0.01 µM (MCF7): 93%
growth at 10 µM (ACHN): 10%
growth at 0.01 µM (SK-OV-3): 98%
growth at 100 µM [1]: 26%
growth at 10 µM (786-0): 18%
growth at 0.01 µM (Malme-3M [2]): 92%
growth at 10 µM (NCI-H322M): 52%
growth at 0.1 µM (KM12): 97%
growth at 0.1 µM [3]: 80%
growth at 0.01 µM (NCI-H23): 98%
growth at 1 µM (COLO 205): 119%
growth at 1 µM (Malme-3M [4]): 74%
growth at 0.01 µM (RPMI-8226 [5]): 95%
growth at 0.01 µM (HT-29): 100%
growth at 100 µM [6]: 88%
growth at 10 µM (NCI-H226): 38%
growth at 1 µM (HCT-116 [7]): 87%
growth at 0.01 µM (SK-MEL-28): 102%
growth at 0.1 µM (HCT-116 [8]): 96%
growth at 10 µM [9]: 43%
GI50 (HOP-92; read-out: GI50): 6.74 µM
CC50 (HOP-92; [15]): > 100 µM
TGI (HOP-92; read-out: TGI): > 100 µM
GI50 (HOP-92; read-out: pGI50 (converted)): 6.76 µM
CC50 (HOP-92; [16]): > 100 µM
TGI (HOP-92; read-out: pTGI): > 100 µM
growth at 100 µM (RPMI-8226 [10]): 60%
growth at 100 µM [11]: 48%
growth at 0.01 µM (T47D): 89%
growth at 0.01 µM [12]: 100%
growth at 0.01 µM [13]: 92%
growth at 0.1 µM (MDA-MB-231): 99%
growth at 0.01 µM (IGROV-1): 94%
GI50 ([14]; read-out: GI50): > 100 µM
CC50 [14, 15]: > 100 µM
TGI ([14]; read-out: TGI): > 100 µM
GI50 ([14]; read-out: pGI50 (converted)): > 100 µM
CC50 [14, 16]: > 100 µM
TGI ([14]; read-out: pTGI): > 100 µM
growth at 1 µM (MDA-MB-435): 87%
